The target in assay [1] is T1, Protein mono-ADP-ribosyltransferase TIPARP (Homo sapiens) (UniProt Q7Z3E1).
T1 sequence (whole entry): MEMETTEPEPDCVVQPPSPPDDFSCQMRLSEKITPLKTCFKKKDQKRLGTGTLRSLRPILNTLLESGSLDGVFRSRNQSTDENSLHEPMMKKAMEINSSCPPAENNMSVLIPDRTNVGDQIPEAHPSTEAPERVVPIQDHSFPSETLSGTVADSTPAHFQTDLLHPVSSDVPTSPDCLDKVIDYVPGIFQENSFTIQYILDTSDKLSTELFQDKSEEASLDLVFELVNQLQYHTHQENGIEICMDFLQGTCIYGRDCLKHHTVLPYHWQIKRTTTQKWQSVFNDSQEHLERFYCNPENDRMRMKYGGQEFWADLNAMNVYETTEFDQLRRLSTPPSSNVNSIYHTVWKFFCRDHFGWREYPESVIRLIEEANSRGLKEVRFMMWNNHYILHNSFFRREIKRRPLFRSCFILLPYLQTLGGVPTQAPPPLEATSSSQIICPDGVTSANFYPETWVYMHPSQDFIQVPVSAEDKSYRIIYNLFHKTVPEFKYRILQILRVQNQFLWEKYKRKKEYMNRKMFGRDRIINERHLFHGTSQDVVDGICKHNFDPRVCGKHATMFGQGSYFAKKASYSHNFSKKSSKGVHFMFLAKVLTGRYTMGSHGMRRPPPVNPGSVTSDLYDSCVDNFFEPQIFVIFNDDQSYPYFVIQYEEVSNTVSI
Nature of the assay: Inhibition of PARP7 (unknown origin) at 10 uM relative to control.

Assay [2] addresses T2, Poly [ADP-ribose] polymerase tankyrase-2 (Homo sapiens, UniProt Q9H2K2).
T2 sequence (Q9H2K2 whole entry): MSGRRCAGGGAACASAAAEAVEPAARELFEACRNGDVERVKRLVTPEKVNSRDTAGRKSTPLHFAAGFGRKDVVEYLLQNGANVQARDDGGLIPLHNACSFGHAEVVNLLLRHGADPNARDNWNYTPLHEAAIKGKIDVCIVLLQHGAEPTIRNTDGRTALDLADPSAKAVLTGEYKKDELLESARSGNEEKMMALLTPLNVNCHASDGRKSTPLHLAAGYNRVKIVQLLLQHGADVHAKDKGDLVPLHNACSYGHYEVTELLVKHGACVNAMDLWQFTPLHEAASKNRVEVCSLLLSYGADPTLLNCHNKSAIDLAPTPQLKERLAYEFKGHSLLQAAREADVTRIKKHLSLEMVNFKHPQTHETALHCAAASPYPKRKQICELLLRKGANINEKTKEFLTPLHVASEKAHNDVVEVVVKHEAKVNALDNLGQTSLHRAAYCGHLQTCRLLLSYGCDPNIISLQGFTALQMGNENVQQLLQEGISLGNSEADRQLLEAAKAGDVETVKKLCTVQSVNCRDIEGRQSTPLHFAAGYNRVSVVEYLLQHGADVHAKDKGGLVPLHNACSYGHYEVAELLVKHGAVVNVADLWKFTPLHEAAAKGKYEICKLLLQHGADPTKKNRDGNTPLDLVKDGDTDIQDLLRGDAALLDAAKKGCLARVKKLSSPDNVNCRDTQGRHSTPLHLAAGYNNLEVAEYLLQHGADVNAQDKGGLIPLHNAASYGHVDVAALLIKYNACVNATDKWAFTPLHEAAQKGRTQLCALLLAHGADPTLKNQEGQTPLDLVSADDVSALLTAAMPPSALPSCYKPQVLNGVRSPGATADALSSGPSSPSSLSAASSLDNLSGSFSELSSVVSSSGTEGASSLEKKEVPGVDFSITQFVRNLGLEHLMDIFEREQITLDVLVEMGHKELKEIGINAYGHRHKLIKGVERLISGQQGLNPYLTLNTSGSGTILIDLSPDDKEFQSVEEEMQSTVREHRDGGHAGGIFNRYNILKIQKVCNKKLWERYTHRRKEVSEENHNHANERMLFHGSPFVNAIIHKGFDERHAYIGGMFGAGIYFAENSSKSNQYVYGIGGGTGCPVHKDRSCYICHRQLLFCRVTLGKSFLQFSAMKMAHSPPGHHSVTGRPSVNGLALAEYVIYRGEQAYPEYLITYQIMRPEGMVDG
Put plainly: Inhibition of auto-PARsylation of GST-tagged TNKS2 PARP domain (947 to 1162) (unknown origin) expressed in Escherichia coli BL21(DE3) after 2 hrs by LC/MS analysis.

The species named for assay [3] is Homo sapiens. Nature of the assay: Selectivity ratio of IC50 for PARP6 (unknown origin) to IC50 for TNKS2 PARP domain (947 to 1162) (unknown origin).
The target of assay [4] is Poly [ADP-ribose] polymerase 2 (Homo sapiens, UniProt Q9UGN5). Nature of the assay: Inhibition of PARP2 (unknown origin).
Sequence of Poly [ADP-ribose] polymerase 2 (Q9UGN5 whole entry, the tested form may be a part): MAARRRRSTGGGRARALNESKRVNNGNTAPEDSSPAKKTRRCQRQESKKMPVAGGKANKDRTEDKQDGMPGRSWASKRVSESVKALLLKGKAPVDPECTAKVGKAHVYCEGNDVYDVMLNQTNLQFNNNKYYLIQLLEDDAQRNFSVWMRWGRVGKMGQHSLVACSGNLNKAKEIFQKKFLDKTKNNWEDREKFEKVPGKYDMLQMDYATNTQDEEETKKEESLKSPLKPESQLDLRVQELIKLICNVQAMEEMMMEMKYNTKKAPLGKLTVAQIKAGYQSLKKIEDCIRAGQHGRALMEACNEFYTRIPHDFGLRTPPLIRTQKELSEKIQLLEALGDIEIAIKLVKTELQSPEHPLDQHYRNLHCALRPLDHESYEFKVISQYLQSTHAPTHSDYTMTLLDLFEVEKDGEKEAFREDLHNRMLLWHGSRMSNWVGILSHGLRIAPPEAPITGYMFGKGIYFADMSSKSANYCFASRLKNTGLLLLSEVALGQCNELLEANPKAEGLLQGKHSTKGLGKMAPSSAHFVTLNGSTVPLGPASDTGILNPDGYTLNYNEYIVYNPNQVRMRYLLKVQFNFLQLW
For assay [5], the species on record is Homo sapiens. Put plainly: Selectivity ratio of IC50 for PARP1 (unknown origin) to IC50 for TNKS2 PARP domain (947 to 1162) (unknown origin).
Assay [6] addresses T3, Poly [ADP-ribose] polymerase tankyrase-2 (Homo sapiens) (UniProt Q9H2K2).
T3 sequence (whole entry): T2 sequence (Q9H2K2 whole entry)
Put plainly: Binding affinity to TNKS2 PARP domain (947 to 1162) (unknown origin) expressed in Escherichia coli BL21(DE3) assessed as thermal stabilization at 125 uM by differential scanning flourimetric analysis. An outline of the steps:
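DSF dose−response. TNKS2 at 0.2 mg/mL with SYPRO Orange (5×). Compounds were serially diluted in 100% DMSO at 50× the assay concentration. Chymotrypsin (1/100 TNKS2 mass equivalents) was added to the protein–dye mix just before the run. Scanned 25−80 °C at about 2 °C/min, ex 490/em 575 nm, and Tm shift was taken against the DMSO control.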

A word on the inhibition: it is the change of the read-out against control, counted positive when it falls. Higher therefore signals a strong effect. One may read the IC50 as the concentration needed to halve the response being measured. Low values mean greater potency, high ones weaker potency. One may read the ΔTm as the shift of the melting midpoint relative to a reference.

As for `Cc1cc(=O)[nH]c2cc(-c3ccccc3F)ccc12`, in assay [1], the inhibition is 37%. In addition, the IC50 is 0.052 µM in assay [2] and > 10 µM in assay [4]. Moreover, the Ratio IC50 in the assay filed under Homo sapiens [3] and in the assay filed under Homo sapiens [5] was > 100 in each case. In addition, in assay [6], the ΔTm worked out at 5.1 °C.

The record behind these values is ChEMBL document CHEMBL2380224, “Fragment-based ligand design of novel potent inhibitors of tankyrases” (J Med Chem, 2013).
